Results gathered from unrelated publications.
Lines come from different studies, so protocols differ.
Cell line: SK-MEL-2
Observed: cell growth or viability

COc1ccc(-c2ccc(-c3ccc(C(=N)N)nc3)s2)cc1
GI50 (SRB): 2.05 µM

O=C1NCCc2[nH]c(-c3ccncc3)cc21
IC50: > 10 µM

COc1ccc(-c2ccc(-c3ccc(C(=N)N)nc3)s2)cc1Cl
GI50 (SRB): 2.15 µM

COc1ccc(C(=O)/C=C/c2ccccc2Br)cc1S(N)(=O)=O
GI50 (SRB; 48 h): 14.5 µM

O=C(c1c(F)ccc(NS(=O)(=O)N2CC[C@@H](F)C2)c1F)c1c[nH]c2ncc(-c3cnc(C4CC4)nc3)cc12
IC50 (ATP luminescence; 72 h): > 20 µM

O=C1NC(=NCc2cccs2)S/C1=C\c1ccc2ncccc2c1
IC50: > 10 µM

COc1ccc(C(=O)/C=C/c2ccc(Cl)c(Cl)c2)cc1S(N)(=O)=O
GI50 (SRB; 48 h): 5.6 µM

COc1cccc(Oc2ccccc2NC(=O)CNC(=O)c2cccc3ccccc23)c1
GI50 (SRB; 48 h): 0.182 µM
